What was measured:
[1] = target: T1, Prostaglandin D2 receptor 2 (Homo sapiens, UniProt Q9Y5Y4); experiment: Displacement of [3H]PGD2 from human CRTH2 expressed in chinese hamster CHO cells by liquid scintillation counting; type: cell-based
T1 sequence (Q9Y5Y4 whole entry): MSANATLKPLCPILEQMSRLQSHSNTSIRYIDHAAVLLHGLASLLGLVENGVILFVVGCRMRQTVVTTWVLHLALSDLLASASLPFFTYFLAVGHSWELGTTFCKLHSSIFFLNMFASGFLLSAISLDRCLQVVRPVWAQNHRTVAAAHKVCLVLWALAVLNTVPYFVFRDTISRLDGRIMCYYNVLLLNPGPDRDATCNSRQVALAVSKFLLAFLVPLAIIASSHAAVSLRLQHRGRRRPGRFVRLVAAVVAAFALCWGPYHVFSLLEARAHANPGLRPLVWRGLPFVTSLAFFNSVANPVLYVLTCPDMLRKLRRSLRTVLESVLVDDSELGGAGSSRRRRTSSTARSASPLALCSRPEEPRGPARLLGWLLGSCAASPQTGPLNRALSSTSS
Summary of the method: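 Scintillation proximity competition assay: 2–5 μg human CRTH2 cell membranes, 1.5 nM [3H]PGD2, WGA-SPA beads, 10 mM HEPES/KOH pH 7.4, 10 mM MnCl2, protease inhibitors, 1% DMSO; 90 min, room temperature, shaking. Nonspecific binding defined with 1 μM PGD2. Ki by Cheng–Prusoff, mean of ≥3 independent dose–response experiments.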

[2] = target: T2, Prostaglandin D2 receptor 2 (Homo sapiens) (UniProt Q9Y5Y4); experiment: Partial agonist activity at human CRTH2 expressed in chinese hamster CHO cells by cellular dielectric spectroscopy relative to PGD2; type: functional, cell-based
T2 sequence (whole entry): T1 sequence (Q9Y5Y4 whole entry)
Summary of the method: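 CHO-CRTH2 cells seeded at 100000/well, grown 24 h at 37 °C, washed into HBSS/10 mM HEPES pH 7.4 with 1% DMSO; impedance recorded. Agonism: compound alone, 25 min read. Antagonism: PGD2 at EC80 added to cell–compound mixture, 25 min read. Run with 0.1% BSA.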

[3] = AUC in BALB/c mouse at 5 mg/kg, po; type: ADME, organism-based; design: dose 5 mg/kg, route oral; conditions: plasma
Summary of the method: (§1)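 Mouse PK after a 5 mg/kg oral dose.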

[4] = Clearance in BALB/c mouse at 5 mg/kg, po by LC/MS/MS analysis; type: ADME, organism-based; design: dose 5 mg/kg, route oral; conditions: in vivo
[5] = Percentage unbound in rat plasma; type: ADME, cell-free
[6] = Percentage unbound in mouse plasma; type: ADME, cell-free
[7] = Percentage unbound in human plasma; type: ADME, cell-free
[8] = Oral bioavailability in BALB/c mouse at 5 mg/kg by LC/MS/MS analysis; type: ADME, organism-based; conditions: in vivo; summary of the method: as §1
[9] = Apparent permeability across human Caco2 cells at 1 uM after 2 hrs by LC/MS/MS analysis; type: ADME, cell-based; conditions: Caco-2
[10] = target: T1, Prostaglandin D2 receptor 2; experiment: Antagonist activity at human CRTH2 expressed in human CHO cells by cellular dielectric spectroscopy
[11] = target: T3, Prostaglandin D2 receptor 2 (Mus musculus, UniProt Q9Z2J6); experiment: Displacement of [3H]PGD2 from mouse CRTH2 expressed in human HEK cells by liquid scintillation counting; type: cell-based, HEK293
T3 sequence (Q9Z2J6 whole entry): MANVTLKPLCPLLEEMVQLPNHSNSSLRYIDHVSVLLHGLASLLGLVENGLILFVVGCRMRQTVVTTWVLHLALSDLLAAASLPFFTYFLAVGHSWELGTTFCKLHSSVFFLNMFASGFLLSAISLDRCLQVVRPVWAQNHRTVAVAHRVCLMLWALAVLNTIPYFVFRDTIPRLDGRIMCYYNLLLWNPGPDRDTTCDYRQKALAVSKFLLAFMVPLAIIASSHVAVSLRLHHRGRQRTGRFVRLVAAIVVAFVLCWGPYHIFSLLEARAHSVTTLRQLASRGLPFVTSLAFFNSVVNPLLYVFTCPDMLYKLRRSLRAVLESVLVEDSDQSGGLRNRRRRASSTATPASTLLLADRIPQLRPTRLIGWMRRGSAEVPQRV
Summary of the method: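 Mouse CRTH2 cDNA stably expressed in HEK293(EBNA) cells (hygromycin-selected) and membranes made by nitrogen cavitation. SPA competition uses 2–5 μg membranes, 1.5 nM [3H]PGD2, HEPES/KOH pH 7.4 with 10 mM MnCl2, 1% DMSO, 90 min at room temperature. Nonspecific binding defined with 1 μM PGD2. Ki by Cheng–Prusoff, ≥3 independent experiments.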

[12] = Kinetic solubility of the compound in phosphate buffered saline; type: physicochemical; conditions: read-out: Kinetic_solubility
[13] = Volume of distribution at steady state in BALB/c mouse at 0.2 mg/kg, iv and 1 mg/kg, po by LC/MS/MS analysis; conditions: in vivo, read-out: Vdss
[14] = Kinetic solubility of the compound in 2% DMSO; type: physicochemical; conditions: read-out: Kinetic_solubility
[15] = Lipophilicity, log D of the compound at pH 7.4; type: physicochemical; conditions: buffer
[16] = Intrinsic clearance in human liver microsomes assessed per mg of protein at 1 uM by LC/MS/MS analysis; type: ADME, Microsome
[17] = target: Cytochrome P450 2C9 (Homo sapiens, UniProt P11712); experiment: Inhibition of human recombinant CYP2C9 expressed in baculovirus infected insect cells preincubated for 15 mins measured after 30 mins by luminescence analysis; type: ADME
Sequence of Cytochrome P450 2C9 (P11712 whole entry): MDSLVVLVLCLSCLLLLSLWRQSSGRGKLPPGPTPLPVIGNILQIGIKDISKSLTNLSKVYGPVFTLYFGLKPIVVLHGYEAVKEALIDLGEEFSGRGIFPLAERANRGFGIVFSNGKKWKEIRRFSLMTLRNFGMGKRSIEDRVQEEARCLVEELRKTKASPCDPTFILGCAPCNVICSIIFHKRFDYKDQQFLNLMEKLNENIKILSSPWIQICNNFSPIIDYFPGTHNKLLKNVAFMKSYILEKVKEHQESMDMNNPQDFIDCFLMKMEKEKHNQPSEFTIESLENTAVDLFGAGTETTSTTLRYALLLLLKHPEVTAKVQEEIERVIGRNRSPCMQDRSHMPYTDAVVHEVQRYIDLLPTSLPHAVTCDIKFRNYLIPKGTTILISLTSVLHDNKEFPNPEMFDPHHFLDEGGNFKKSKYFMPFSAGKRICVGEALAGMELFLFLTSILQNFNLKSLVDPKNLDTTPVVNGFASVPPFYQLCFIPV

[18] = Half life in BALB/c mouse at 0.2 mg/kg, iv by LC/MS/MS analysis; type: ADME, organism-based; design: dose 0.2 mg/kg, route intravenous; conditions: in vivo
[19] = Intrinsic clearance in rat liver microsomes assessed per mg of protein at 1 uM by LC/MS/MS analysis; type: ADME, Microsome
[20] = target: T1, Prostaglandin D2 receptor 2; experiment: Displacement of [3H]PGD2 from human CRTH2 expressed in chinese hamster CHO cells by liquid scintillation counting in the presence of 0.1% BSA; type: cell-based
Summary of the method: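 Scintillation proximity assay on 2–5 μg human CRTH2 membranes with WGA-SPA beads and 1.5 nM [3H]PGD2. Buffer: 10 mM HEPES/KOH pH 7.4, 10 mM MnCl2, protease inhibitors, 1% DMSO, 0.1% BSA. Incubated 90 min at room temperature with shaking. Nonspecific binding defined with 1 μM PGD2. Ki by Cheng–Prusoff, mean of at least three independent dose–response experiments.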

[21] = target: T1, Prostaglandin D2 receptor 2; experiment: Antagonist activity at human CRTH2 expressed in […] by cellular dielectric spectroscopy in the presence of PGD2 and 0.1% BSA; type: functional, cell-based
Summary of the method: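 CHO-CRTH2 cells grown in HAM's F12 with 10% FCS and 400 μg/mL Geneticin, seeded at 100000 cells/well, 24 h at 37 °C. Washed in HBSS plus 10 mM HEPES pH 7.4 with 1% DMSO and 0.1% BSA. Compound added, then PGD2 at its EC80.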

[22] = Clearance in BALB/c mouse at 0.2 mg/kg, iv and 1 mg/kg, po by LC/MS/MS analysis; type: ADME, organism-based; conditions: in vivo
Summary of the method: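 Low-dose cassette PK in mouse: 0.2 mg/kg iv and 1 mg/kg po.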

[23] = Half life in BALB/c mouse at 1 mg/kg, po by LC/MS/MS analysis; type: ADME, organism-based; design: dose 1 mg/kg, route oral; conditions: in vivo
[24] = target: Prostaglandin E2 receptor EP2 subtype (Homo sapiens) (UniProt P43116); experiment: Inhibition of EP2 receptor at 10 uM
Sequence of Prostaglandin E2 receptor EP2 subtype (Homo sapiens) (P43116 whole entry): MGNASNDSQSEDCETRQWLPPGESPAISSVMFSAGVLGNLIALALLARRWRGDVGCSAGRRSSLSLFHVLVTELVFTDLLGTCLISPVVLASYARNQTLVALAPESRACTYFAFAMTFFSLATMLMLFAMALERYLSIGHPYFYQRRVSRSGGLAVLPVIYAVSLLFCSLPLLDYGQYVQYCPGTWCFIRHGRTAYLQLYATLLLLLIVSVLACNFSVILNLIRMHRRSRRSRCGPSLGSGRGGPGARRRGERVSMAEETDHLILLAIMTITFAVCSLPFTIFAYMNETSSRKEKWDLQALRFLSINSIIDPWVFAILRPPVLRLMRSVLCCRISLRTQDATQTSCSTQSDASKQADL
Summary of the method: (§2)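 Selectivity screen: panel of 50 receptor and ion-channel targets, tested at 10 μM; EP2 by binding assay; GABA-gated Cl− channel from rat. Result expressed as % inhibition.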

[25] = species on record: Rattus norvegicus; experiment: Inhibition of rat GABA gated chloride ion channel at 10 uM; summary of the method: as §2
[26] = Oral bioavailability in BALB/c mouse at 1 mg/kg by LC/MS/MS analysis; type: ADME, organism-based; conditions: in vivo
Summary of the method: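 Oral bioavailability in mouse from a 1 mg/kg po dose given in a cocktail (cassette) experiment.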

CS(=O)(=O)c1ccc(F)c(C#Cc2cc(Cl)ccc2OCC(=O)O)c1
Ki [1]: 0.0033 µM
Emax [2]: 10%
AUC [3]: 3240 ng·h/mL
CL/F [4]: 6.67 mL/min/kg
fraction unbound [5]: 0.011
fraction unbound [6]: 0.054
fraction unbound [7]: 0.013
bioavailability [8]: 24%

O=C(O)COc1ccc(Cl)cc1C#Cc1cccc(Cl)c1
Papp at 2 h, 1 µM [9]: 18.4 ×10⁻⁶ cm/s
IC50 [10]: 0.114 µM
Ki [11]: 0.0374 µM
Ki [1]: 0.029 µM
solubility kinetic [12]: > 200 µM
Vd [13]: 0.3 L/kg
solubility kinetic [14]: > 200 µM
logD [15]: 0.5
fraction unbound [5]: < 0.003
microsomal CLint at 1 µM [16]: 12 µL/min/mg
IC50 [17]: 1.44 µM
half-life [18]: 18 min
microsomal CLint at 1 µM [19]: 27 µL/min/mg
IC50 [20]: 0.029 µM
IC50 [21]: 1.2 µM
clearance [22]: 16.7 mL/min/kg
half-life [23]: 96 min
fraction unbound [6]: < 0.003
inhibition [24]: 66%
fraction unbound [7]: < 0.003
inhibition [25]: 76%
bioavailability [26]: 82%

Reference: ChEMBL document CHEMBL1914440, “Discovery of potent, selective, and orally bioavailable alkynylphenoxyacetic acid CRTH2 (DP2) receptor antagonists for the treatment of allergic inflammatory diseases” (J Med Chem, 2011)
